Laboratory results from ChEMBL document CHEMBL1123521, “Isozyme-specific enzyme inhibitors. 10. Adenosine 5'-triphosphate derivatives as substrates or inhibitors of methionine adenosyltransferases of rat normal and hepatoma tissues” (J Med Chem, 1986).

Columns and labels:
[1] = target: T1, S-adenosylmethionine synthase isoform type-1 (Rattus norvegicus, UniProt P13444); experiment: Inhibitory constant against rat liver Methionine adenosyltransferase I, activity expressed as Ki
Procedure, shortened: (§1)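 Rat liver MAT-I, prepared free of MAT-II and MAT-III and diluted 5-fold. Duplicate assays at 37 °C, 30 min, in 150 mM KCl–7.5 mM MgSO4–2 mM DTT–50 mM HEPES pH 7.5 with 380 μM [14C]methionine. Two inhibitor levels (1:1 Mg complexes, 1-5 × Ki) run against six to eight Mg-ATP levels spanning 0.5-4.0 × KM. Ki taken from kinetic plots.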

[2] = target: T2, S-adenosylmethionine synthase isoform type-2 (Rattus norvegicus, UniProt P18298); experiment: Inhibitory constant against rat kidney Methionine adenosyltransferase II, activity expressed as Ki
Procedure, shortened: (§2)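 MAT-II from rat kidney extract, taken through DEAE chromatography and diluted 10-fold daily. Duplicate 30-min incubations at 37 °C in 150 mM KCl–15 mM MgCl2–5 mM DTT–50 mM Tris-HCl pH 8.2 with 60 μM [14C]methionine. Mg-complexed inhibitor used at two levels (1-5 × Ki) against six to eight Mg-ATP levels (0.5-4.0 × KM). Product counted on phosphocellulose disks.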

[3] = target: T3, S-adenosylmethionine synthetase (MAT 1 and MAT 2) (Rattus norvegicus, UniProt P13444+P18298); experiment: Competitive inhibition of rat methionine adenosyltransferase, activity expressed as Ki; type: protein assay
Procedure, shortened: (§3)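 MAT-T partly purified from rat Novikoff hepatoma cells grown intraperitoneally in rats: cytosol extract, DEAE-cellulose, stored at -20 °C, diluted 10-fold for use. Assay run in duplicate, 37 °C for 30 min, in 150 mM KCl–15 mM MgCl2–5 mM DTT–50 mM Tris-HCl pH 8.2 with 60 μM [14C]methionine. Inhibitors given as 1:1 Mg complexes at two levels of 1-5 × Ki, with six to eight Mg-ATP levels (0.5-4.0 × KM).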

[4] = target: T2, S-adenosylmethionine synthase isoform type-2; experiment: Inhibitory constant against rat kidney Methionine adenosyltransferase II; procedure, shortened: as §2
[5] = target: T3, S-adenosylmethionine synthetase (MAT 1 and MAT 2); experiment: […] rat Methionine adenosyltransferase was reported; type: protein assay; procedure, shortened: as §3
[6] = target: T3, S-adenosylmethionine synthetase (MAT 1 and MAT 2); experiment: Inhibitory constant against rat methionine adenosyltransferase was reported; type: protein assay; procedure, shortened: as §3
[7] = target: T1, S-adenosylmethionine synthase isoform type-1; experiment: Inhibitory constant against rat liver Methionine adenosyltransferase I; procedure, shortened: as §1

T2 sequence (P18298 whole entry, canonical isoform): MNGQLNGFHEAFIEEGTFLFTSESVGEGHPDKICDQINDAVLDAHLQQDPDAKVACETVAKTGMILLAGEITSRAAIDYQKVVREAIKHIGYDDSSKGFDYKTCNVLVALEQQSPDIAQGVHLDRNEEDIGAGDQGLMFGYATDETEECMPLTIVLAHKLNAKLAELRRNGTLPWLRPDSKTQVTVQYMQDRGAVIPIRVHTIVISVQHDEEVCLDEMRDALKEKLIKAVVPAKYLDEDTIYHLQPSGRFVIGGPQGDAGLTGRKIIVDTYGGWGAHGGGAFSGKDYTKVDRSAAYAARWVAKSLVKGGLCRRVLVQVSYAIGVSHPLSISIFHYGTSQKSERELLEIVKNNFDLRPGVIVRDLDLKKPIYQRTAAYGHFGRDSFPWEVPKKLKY
T1 sequence (P13444 whole entry, canonical isoform): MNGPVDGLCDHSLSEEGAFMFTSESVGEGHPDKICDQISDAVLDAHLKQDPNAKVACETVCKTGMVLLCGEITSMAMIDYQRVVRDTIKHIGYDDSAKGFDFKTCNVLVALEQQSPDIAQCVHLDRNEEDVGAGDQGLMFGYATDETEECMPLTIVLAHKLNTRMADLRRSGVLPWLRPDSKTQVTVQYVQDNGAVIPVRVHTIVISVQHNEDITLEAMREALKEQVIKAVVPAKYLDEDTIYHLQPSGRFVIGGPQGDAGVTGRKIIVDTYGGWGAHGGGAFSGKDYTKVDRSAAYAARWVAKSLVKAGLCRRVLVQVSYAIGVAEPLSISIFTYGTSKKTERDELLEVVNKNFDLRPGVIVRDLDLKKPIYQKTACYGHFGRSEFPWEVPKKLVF

CC(OP(=O)(O)OP(=O)(O)OP(=O)(O)O)[C@H]1O[C@@H](n2cnc3c(N)ncnc32)[C@H](O)[C@@H]1O (stereo not given in full)
Ki [1]: 9 µM | Ki [2]: 190 µM | Ki [3]: 80 µM

Nc1ncnc2c1ncn2[C@@H]1O[C@H](COP(=O)(O)OP(=O)(O)NP(=O)(O)O)[C@@H](O)[C@H]1O
Ki [4]: 5.5 µM | Ki [5]: 4 µM

CCCC(OP(=O)(O)OP(=O)(O)OP(=O)(O)O)[C@H]1O[C@@H](n2cnc3c(N)ncnc32)[C@H](O)[C@@H]1O (stereo not given in full)
Ki [2]: 48 µM | Ki [3]: 37 µM

CSc1nc(N)c2ncn([C@@H]3O[C@H](COP(=O)(O)OP(=O)(O)OP(=O)(O)O)[C@@H](O)[C@H]3O)c2n1
Ki [4]: 600 µM | Ki [5]: 110 µM

CO[C@H]1[C@@H](O)[C@H](n2cnc3c(N)ncnc32)O[C@@H]1COP(=O)(O)OP(=O)(O)OP(=O)(O)O
Ki [2]: 170 µM | Ki [3]: 180 µM

CCCCNc1ncnc2c1ncn2C1O[C@H](COP(=O)(O)OP(=O)(O)OP(=O)(O)O)[C@@H](O)[C@H]1O (stereo not given in full)
Ki [4]: 530 µM | Ki [6]: 210 µM

CO[C@@H]1[C@H](O)[C@@H](COP(=O)(O)OP(=O)(O)OP(=O)(O)O)O[C@H]1n1cnc2c(N)ncnc21
Ki [2]: 140 µM | Ki [3]: 170 µM

CSc1nc2c(N)ncnc2n1[C@@H]1O[C@H](COP(=O)(O)OP(=O)(O)OP(=O)(O)O)[C@@H](O)[C@H]1O
Ki [5]: 530 µM

Nc1ncnc2c1ncn2[C@@H]1O[C@H](COP(=O)(O)CP(=O)(O)OP(=O)(O)O)[C@@H](O)[C@H]1O [DIPHOSPHOMETHYLPHOSPHONIC ACID ADENOSYL ESTER]
Ki [4]: 300 µM | Ki [5]: 340 µM

Nc1ncnc2c1nc(SCCC(N)C(=O)O)n2C1O[C@H](COP(=O)(O)OP(=O)(O)OP(=O)(O)O)[C@@H](O)[C@H]1O (stereo not given in full)
Ki [7]: 3300 µM | Ki [4]: 520 µM
